# PolyA inhibitor: inhibitors of polyadenylation in S. cerevisiae. S. cerevisiae SKY197-pL101 polyadenylation reporter, beta-gal luminescence; efflux-impaired pdr1/pdr3 knockout yeast; score 100 = 6 SD above DMSO. activity score, % at 12 µM. actives 0.02% (n = 300,000);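 active = lowest replicate activity score at least 50, where 100 means six control SD above control mean; inconclusive = lowest score under 50 but half or more replicates reach 50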;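 note: yeast exposed to compound for 9 h at 30 °C; higher score means more reporter readthrough which indicates perturbed polyadenylation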
# Efflux pump mplx: blocks antifungal efflux pumps in multiplex yeast assay. actives 0.44% (n = 330,000). S. cerevisiae Candida pump triplex, Nile Red efflux. inhibition, % at 10 µM;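 active = plate passing quality check with inhibition over a set limit, or well fluorescence over plate mean plus 4 SD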;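 note: Nile Red retained in pooled yeast measured as flow cytometry median fluorescence; 0% = buffer negative control and 100% = Enniatin B positive control; higher means more Nile Red kept so more efflux inhibition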
# AI-2 QS modul: modulators of Vibrio harveyi AI-2 quorum sensing system | AID 2094 | activity change, % at 7.5 µM | Vibrio harveyi JMH597 AI-2 luminescence/OD600 ratio, 9 h; stronger effect = lower value; strain lacks LuxN and CqsS sensors; 0 = neutral-control median | actives 0.4% (n = 300,000); in the data active = activity change below about -75%, passing the limit was not always enough; inconclusive = no clear call, values can overlap the other calls;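 note: luminescence divided by OD600 gain over 9 h not by final OD600 alone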
# HDAC3 inh: human HDAC3 inhibition. O15379. recombinant HDAC3, fluorogenic peptide/trypsin coupled, fluorescence. inhibition, % at 8.3 µM. actives 0.15% (n = 320,000). AID 2718; in the data active = inhibition above about 26%, passing the limit was not always enough; inconclusive = no clear call, values can overlap the other calls
# Target sequence (O15379 whole entry, looked up): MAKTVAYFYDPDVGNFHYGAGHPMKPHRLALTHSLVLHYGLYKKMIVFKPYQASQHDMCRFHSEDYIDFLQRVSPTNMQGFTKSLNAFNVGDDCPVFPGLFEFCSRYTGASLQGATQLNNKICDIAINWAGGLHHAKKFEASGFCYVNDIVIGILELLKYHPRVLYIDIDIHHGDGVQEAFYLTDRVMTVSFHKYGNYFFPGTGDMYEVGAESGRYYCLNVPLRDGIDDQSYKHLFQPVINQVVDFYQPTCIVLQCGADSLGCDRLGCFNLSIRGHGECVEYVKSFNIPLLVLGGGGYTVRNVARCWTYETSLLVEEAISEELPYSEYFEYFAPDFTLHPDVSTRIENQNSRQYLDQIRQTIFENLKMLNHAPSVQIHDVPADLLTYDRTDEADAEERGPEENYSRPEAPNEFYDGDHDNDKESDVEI
# T cruzi inh: blocks replication of Trypanosoma cruzi | T. cruzi beta-gal in NIH3T3, luminescence, 90 h | inhibition, % (concentration not given with the values) | actives 1.4% (n = 300,000) | AID 1885;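 active = mean inhibition across valid replicates above about 55%, limit read from the data; inconclusive = mean below that limit but half or more replicates reach it; inactive = mean below it, under half of replicates reach it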;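 note: signal also drops with host cell toxicity which is not excluded here; 0% = plate median of DMSO wells and 100% = zero luminescence signal; higher percent means less beta-gal luminescence so fewer parasites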
#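 System: NIH/3T3 fibroblasts plus reporter T. cruzi. Medium: DMEM plus 2% FBS. Probe or stimulus: 5000 reporter trypomastigotes per well. Compound: single 50 nL compound addition per well in DMSO. Incubation: co-culture of at least 90 h after 3 h attachment. Detection: GalScreen β-gal luminescence, detergent lysis, 60 min. Evaluation: parasite load inhibition, %.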
# Cmpd fluor yeast: flagged as fluorescent in efflux inhibitor counter-screen; shares compounds with Efflux pump mplx; S. cerevisiae AD/pABC3, compound fluorescence, flow cytometry; fluorescence ratio to DMSO, % at 10 µM; actives 4% (n = 1,700);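 active = fluorescence ratio to DMSO above its plate's cutoff, the plate mean ratio plus 5 SD, cut at about 210% in these data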;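 note: unstained yeast with no Nile Red so the signal is compound autofluorescence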
# CaMdr1 efflux inh: blocks the Candida albicans Mdr1 efflux pump in yeast | shares compounds with Efflux pump mplx | S. cerevisiae AD/CaMDR1, Nile Red efflux, flow cytometry | inhibition, % at 10 µM | actives 1% (n = 1,700); in the data active = inhibition above about 26%;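 note: 0% = DMSO vehicle and 100% = reference inhibitor; higher means more Nile Red retained so more efflux inhibition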
# CaCdr2 efflux inh: Candida Cdr2 efflux pump inhibition; shares compounds with Efflux pump mplx; S. cerevisiae AD/CaCDR2, Nile Red retention, flow cytometry; Nile Red retention ratio vs DMSO, % at 10 µM; actives 4% (n = 1,700); AID 588520; in the data active = Nile Red retention ratio vs DMSO above about 190%;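 note: higher ratio means more blocking of Cdr2 efflux of the dye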
# CaCdr1 efflux inh: Candida Cdr1 efflux pump inhibition. shares compounds with Efflux pump mplx. S. cerevisiae AD/CaCDR1, Nile Red efflux, flow cytometry. inhibition, % at 10 µM. actives 1% (n = 1,700). AID 588522;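 active = inhibition above the screen-wide mean plus twice its standard deviation, cut at about 32% in these data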
# An asterisk follows results filed as active; ? = inconclusive; / = no result given. This is a sample that favours compounds with a hit; in the whole collection about 2.2% have one here.
SMILES,PolyA inhibitor,Efflux pump mplx,AI-2 QS modul,HDAC3 inh,T cruzi inh,Cmpd fluor yeast,CaMdr1 efflux inh,CaCdr2 efflux inh,CaCdr1 efflux inh
Cc1sc(-c2c(C#N)c(N)nc3c2CCCCCC3)cc1[N+](=O)[O-],0,0,10,-5,14,/,/,/,/
COC(=O)c1ccc(C2/C(=C(\O)c3cccc(OC)c3)C(=O)C(=O)N2CCCN2CCOCC2)cc1 (configuration not stated),-7,9.7*,5,-8,-9,116,0,96,0
CC(=O)Nc1ccc(S(=O)(=O)NCC(=O)NC(C)c2ccc(S(N)(=O)=O)cc2)cc1 (configuration not stated),-4,0,3,-5,-13,/,/,/,/
CCN(CC)S(=O)(=O)c1ccc(N2CCOCC2)c(NC(=O)CCC2CCCCC2)c1,2,13*,43,0,5,101,0,94,0
O=C1C[C@@H](c2ccc(O[C@@H]3O[C@H](CO)[C@@H](O)[C@H](O)[C@H]3O)cc2)Oc2cc(O)ccc21,7,/,11,0,-2,/,/,/,/
CC1(C)c2[nH]c3ccccc3c2C[C@@H]2C(=O)N(Cc3ccccc3)C(=O)N21,20,/,9,13,-6,/,/,/,/
O=C1OCC/C1=C\c1ccccc1,13,6.8*,2,-15,-5,101,0,85,0
O=C(Cn1cnnn1)NC1CCCN(Cc2ccccc2F)C1 (configuration not stated),11,0,5,7,0,/,/,/,/
O=C(c1ccc(Cl)cc1)N1C2C=CC(C2)C1(C(F)(F)F)C(F)(F)F (configuration not stated),2,15*,14,1,8,128,1,106,0
Cc1ccnc(NC(=O)c2cccc(S(=O)(=O)N3CCCC3)c2)c1,-4,0,26,-3,15,/,/,/,/
COCCN(C(=O)COC(=O)c1ccccc1NCc1ccco1)c1c(N)n(Cc2ccccc2)c(=O)[nH]c1=O,14,0,29,-19,-6,/,/,/,/
Cc1cc(OCC(=O)OCC(=O)NCCN2C(=O)CSC2=O)ccc1Cl,/,0,/,-1,/,/,/,/,/
COc1cc(/C=C/C(=O)c2ccc(O)cc2)ccc1OCC#N,-9,11*,-41,4,-6,95,0,108,0
c1ccc(NCc2ccccn2)cc1,8,0,-5,14,-11,/,/,/,/
O=S(=O)(c1cnccc1N1CCN(CCO)CC1)N1CCCCC1,-8,0,16,0,7,/,/,/,/
N#CCCN1CCN(C(=S)c2ccc(-c3ccc(Cl)c(Cl)c3)o2)CC1,-5,1.0*,12,-3,42,104,0,90,0
COc1ccc2cc(C#N)c(N3CCN(Cc4nnnn4CCC(C)C)CC3)nc2c1,0,0.7*,35,-1,2,118,0,116,0
COc1ccc(Nc2nnc(Cc3ccc(Cl)cc3)c(=O)[nH]2)c(OC)c1,-2,0,?,12,16,/,/,/,/
Cc1ccccc1NC(=S)NCCc1ccccc1,17,0,-12,-9,-6,/,/,/,/
O=C(COC(=O)COc1ccccc1)Nc1ncc([N+](=O)[O-])s1,/,0,/,0,/,/,/,/,/
Cc1cc(C)n(CC(=O)N/N=C/c2cc([N+](=O)[O-])ccc2O)n1,-33,19*,23,2,0,110,0,109,0
CCOC(=O)N1CCN(S(=O)(=O)c2cc([N+](=O)[O-])c(C)cc2C)CC1,8,0,6,0,-9,/,/,/,/
CN(Cc1cccc(Cl)c1Cl)c1ccc(S(=O)(=O)N2CCCCC2)cc1[N+](=O)[O-],5,0,10,2,38,/,/,/,/
O=Cc1cccc(Oc2ccc([N+](=O)[O-])cc2[N+](=O)[O-])c1,1,0.7*,35,0,1,100,0,101,0
CCc1cccc(C)c1NC(=O)c1ccc(CN2CCc3ccccc3C2)cc1,3,22*,27,3,-10,116,0,114,0
SMILES,PolyA inhibitor,Efflux pump mplx,AI-2 QS modul,HDAC3 inh,T cruzi inh,Cmpd fluor yeast,CaMdr1 efflux inh,CaCdr2 efflux inh,CaCdr1 efflux inh
O=C(NC(=S)N1CCN(Cc2ccc3c(c2)OCO3)CC1)c1ccc(Cl)cc1,-6,28*,9,4,6,103,0,110,0
CC(=O)C[C@H]1c2ccccc2S(=O)(=O)N1c1ccccc1,10,0,-3,-7,-15,/,/,/,/
CCOc1ccc(N2C(=O)CC(N(C)Cc3ccccc3)C2=O)cc1 (configuration not stated),5,15*,11,3,-4,103,0,100,0
CCCCCc1ccc(OCCCC[n+]2ccccc2)c(CCCCC)c1,-47,0,3,12,49,/,/,/,/
CC(/C=C/c1ccccc1)=N\Nc1nc(C)cc(C)n1,3,5.5*,5,3,-4,100,0,112,0
COc1ccc(-c2cc(C(=O)Nc3cc(S(=O)(=O)N4CCOCC4)ccc3N3CCOCC3)c3ccccc3n2)cc1,11,0.8*,23,2,42,113,0,125,0
O=C(CSc1ccccn1)Nc1ccc(NC(=O)CSc2ccccn2)cc1,11,0,7,-1,12,/,/,/,/
COc1ccc(C(=O)NCC(c2cccnc2)N2CCN(c3ccc(F)cc3)CC2)cc1OC (configuration not stated),/,0,/,1,/,/,/,/,/
CC(C)(C)OC(=O)NCc1ccc(NC(=O)c2nc[nH]c2C(=O)NCCCCCCNC(=O)c2[nH]cnc2C(=O)Nc2ccc(CNC(=O)OC(C)(C)C)cc2)cc1,/,1.8*,/,2,/,106,1,123,2
COc1ccccc1C(=O)Nc1ccc2c(c1)n(C)c(=O)n2C,-10,0,13,3,-24,/,/,/,/
COc1ccccc1-c1nc2s/c(=C\c3cccs3)c(=O)n2n1,-7,0,6,-4,4,/,/,/,/
OCCN=C1CCCc2c1[nH]c1ccc(Cl)cc21,-11,0.6*,-3,-4,-7,100,0,104,0
O=C(O)CC/C(=N\NC(=O)c1ccccc1Br)c1ccccc1,-6,18*,21,-2,-2,103,0,98,0
